What was measured:
Rattus norvegicus [1] = experiment: Stereotypic behavior of male Sprague-Dawley rats, after a sc administration of 5 dose(mg/kg); type: functional
Method in brief: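 Male Sprague-Dawley rats (175–200 g), group-housed with free food and water, 12-h light cycle. Drug freshly dissolved in ice-cold 1 mM citric acid/0.9% saline (1:4, v/v), given sc; vehicle injected as placebo. Stereotypy rated 0–3 by experienced observer from 30-s observations every 10 min over 60 min (maximum 18). Four to six rats per dose; means ± SEM.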

Rattus norvegicus [2] = species on record: Rattus norvegicus; experiment: Percent control of stimulation of cAMP production in rat striatal homogenate at 50 micro M concentration; type: functional
Method in brief: (§1)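 Rat corpus striatum homogenates were incubated with excess ATP and theophylline to inhibit phosphodiesterase. cAMP formed per 2.5-min assay above the basal (no agonist) level was measured by protein-binding assay. Results are given as mean pmol ± SEM, and as percent of the blank control, with 5–12 replicates per concentration.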

Rattus norvegicus [3] = species on record: Rattus norvegicus; experiment: Stimulation of cAMP production in homogenates of corpus striatum from rat brain, at a concentration of 50 uM.; type: functional, organism-based; method in brief: as §1

Compound | Stereotypy score (Rattus norvegicus [1]) | Control (Rattus norvegicus [2]) | cAMP production (Rattus norvegicus [3])
CN1CCc2cccc3c2[C@H]1Cc1ccc(O)c(O)c1-3 [APOMORPHINE] | 18 | – | –
CCCN1CCc2cccc3c2[C@@H]1Cc1ccc(O)c(O)c1-3.CCCN1CCc2cccc3c2[C@H]1Cc1ccc(O)c(O)c1-3 (racemic; (+)) | 17.2 | – | –
NCCc1ccc(O)c(O)c1 | – | 217% | 5.39 N
CCCN1CCc2cccc3c2[C@@H]1Cc1ccc(O)c(O)c1-3.CN1CCc2cccc3c2[C@H]1Cc1ccc(O)c(O)c1-3 (stereo in doubt; (-)) | 17.7 | – | –
CCCN1CCc2cccc3c2[C@@H]1Cc1ccc(O)c(O)c1-3.CCCN1CCc2cccc3c2[C@H]1Cc1ccc(O)c(O)c1-3 (racemic; (-)) | 18 | – | –
CCCN1CCc2cccc3c2[C@@H]1Cc1ccc(O)c(O)c1-3.CN1CCc2cccc3c2[C@H]1Cc1ccc(O)c(O)c1-3 (stereo in doubt; (+)) | 17.5 | – | –
